Assay outcomes as filed in PubChem.
Only some compounds are listed: those with a hit (about 1.6% of all), similar ones and a draw of the others.
TDP2 inh: TDP2 (human) inhibition, absorbance primary screen. AID 720702. inhibition, % at 12.8 µM. recombinant TDP2, T5PNP hydrolysis, p-nitrophenol absorbance 415 nm. hit rate 0.34% among 370,000. O95551;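 active = inhibition above the mean of all tested compounds plus 3 SD, set per campaign, cut at about 25% in these data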;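 note: 0% = DMSO with enzyme and 100% = buffer with substrate but no TDP2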
Target sequence (O95551 whole entry, looked up): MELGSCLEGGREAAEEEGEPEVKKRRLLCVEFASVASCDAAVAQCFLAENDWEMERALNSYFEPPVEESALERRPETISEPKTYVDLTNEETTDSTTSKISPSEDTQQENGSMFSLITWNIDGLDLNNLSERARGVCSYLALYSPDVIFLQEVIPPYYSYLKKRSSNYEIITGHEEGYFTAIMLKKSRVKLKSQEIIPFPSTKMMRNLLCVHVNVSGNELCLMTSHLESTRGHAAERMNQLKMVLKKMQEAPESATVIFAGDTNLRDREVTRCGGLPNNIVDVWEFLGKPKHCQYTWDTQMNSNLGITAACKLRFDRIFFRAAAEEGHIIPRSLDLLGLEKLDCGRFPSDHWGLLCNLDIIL
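System – recombinant human TDP2 · Quantity – TDP2 enzyme at 120 nM final · Doses – single concentration, 12.8 µM nominal, with 1% DMSO · Incubation – 2 h at 37 °C · Measured by – epi absorbance of p-nitrophenol freed from T5PNP by hydrolysis · Read-out – % inhibition relative to enzyme-containing and enzyme-free wells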
Fh CTSL1 inh: blocks F. hepatica cathepsin L1 in PFM18AAP counter-screen; recombinant F. hepatica cathepsin L1, Z-Leu-Arg-MCA fluorescence; inhibition, % at 5.96 µM; hit rate 0.49% among 300,000; AID 1906;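 active = inhibition above the mean of all tested compounds plus 3 SD, set per screening campaign, cut at about 17% in these data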;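 note: 0% = plate median of test compound wells and 100% = 1 µM Z-Phe-Ala-diazomethylketone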
PAD4 FP inh: PAD4 (human) enzyme inhibition; recombinant PAD4, RCA probe fluorescence polarization; inhibition, % at 6.36 µM; hit rate 0.41% among 330,000; AID 485272;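 active = percent inhibition above a cutoff equal to the mean of all tested compounds plus 3 SD, cut at about 15% in these data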;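 note: 0% = PAD4 with RCA probe and DMSO and 100% = probe without PAD4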
HKDC1 inhibitor: inhibitors of human hexokinase HKDC1 | Q2TB90 | recombinant HKDC1, G6PDH/diaphorase resazurin coupled fluorescence | inhibition, % at 20 µM | hit rate 0.16% among 340,000 | AID 493160;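 active = inhibition above about 35% when tested at 20 µM, limit read from the data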;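 note: plate controls were DMSO wells with enzyme for no effect and DMSO wells lacking enzyme for full effect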
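test system = in-house recombinant HK5 (HKDC1) enzyme | amount = HKDC1 at 5 µg/mL | control set = DMSO-enzyme wells negative, buffer-substituted wells positive | compound = one dose of 20 µM, 1% DMSO | schedule = reaction time 90 min, room temperature, protected from light | technique = resorufin fluorescence at 613 nm | reagent = glucose with 1 mM ATP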
UCH37 inh: inhibitors of human deubiquitinating enzyme UCH37; Q9Y5K5; purified proteasome/UCH37, Ub-AMC cleavage fluorescence; inhibition, % (no concentration beside the values); hit rate 0.33% among 330,000; AID 588478;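 active = mean inhibition over replicate wells above about 20%, limit read from the data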;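 note: 0% = compound-free wells with enzyme and 100% = wells lacking proteasome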
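Material: Human UCH37 enzyme supplied as purified proteasome complex | Schedule: 30 min preincubation with enzyme, 25 min cleavage at room temperature | Detection: AMC fluorescence 355/460 nm | Measure: % inhibition of Ub-AMC cleavage fluorescence | Controls: Wells without proteasome as full block, compound-free enzyme plus substrate as uninhibited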
GSTO1 inh: GSTO1 inhibition, counter-screen for RBBP9 inhibitors. inhibition, % at 5.96 µM. hit rate 1.1% among 300,000. recombinant GSTO1, activity-based probe fluorescence polarization;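 active = inhibition above the campaign mean inhibition plus 3 SD, cut at about 35% in these data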;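 note: 0% = GSTO1-1 with DMSO and 100% = wells lacking GSTO1-1 enzyme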
Target sequence (P78417 whole entry, looked up): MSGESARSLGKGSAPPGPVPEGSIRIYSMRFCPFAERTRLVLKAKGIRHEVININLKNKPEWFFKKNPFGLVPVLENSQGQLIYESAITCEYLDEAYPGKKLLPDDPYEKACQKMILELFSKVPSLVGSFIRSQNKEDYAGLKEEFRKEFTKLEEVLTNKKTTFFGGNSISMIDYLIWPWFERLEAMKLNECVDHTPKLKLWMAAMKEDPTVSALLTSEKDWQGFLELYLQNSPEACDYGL
HKDC1 act conf2: HKDC1 (human) activation, single-dose confirmed | shares compounds with HKDC1 inhibitor | recombinant HKDC1, G6PDH/diaphorase resazurin fluorescence; stronger effect = lower value | inhibition, % at 20 µM | hit rate 14% among 740;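 active = inhibition at or below a set negative limit, negative inhibition meaning the enzyme was activated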
The depositor's hits bear a star; / = no result given; ! = a repeat was not active.

SMILES	TDP2 inh	Fh CTSL1 inh	PAD4 FP inh	HKDC1 inhibitor	UCH37 inh	GSTO1 inh	HKDC1 act conf2
CCOC(=O)C1(CC(C)=NNC(N)=O)CC(C)OC1=O (centres undefined)	/	/	/	/	0	/	/
CC(C)(C)c1c(Cl)c(O)c(-c2ccccc2)c(=O)n1-c1ccccc1	-1	/	/	36*	2	/	41
Cc1ccc(N=C2C(=S)N(c3ccc(C)cc3)C(=N)N2/N=C/c2ccc(Cl)cc2)cc1	7	5	-2	-119	/	-1	-45*
O=C1/C(=C/Nc2cccc([N+](=O)[O-])c2)CCc2ccccc21	11	5	-5	41*	0	10	5
COc1ccc(Cn2c(C)nc3c(c2=O)c2nc4ccccc4nc2n3Cc2ccco2)cc1	0	/	/	33	-39	/	-10
Oc1ccc(/C=N/Nc2ccnc3cc(Cl)ccc23)c(O)c1O	0	2	2	37*	/	26	-21
CCOc1ccc(Br)cc1S(=O)(=O)Nc1ccc(Cl)c(S(=O)(=O)N(C)C)c1	9	6	-2	-7	6	3	/
COC1(NS(=O)(=O)c2ccc(Br)cc2)C(C)=CC(=O)C=C1C	7	8	0	50*	1	7	26
Cc1cccc(N=C2NN=C(c3ccccc3F)CS2)c1C	-9	-1	-13	-10	2	10	/
O=C1C(=O)c2c(ccc3ccccc23)-c2ccccc21	4	/	/	33	-10	/	-7
COc1ccc(NC(=O)Cc2c[nH]c3ccccc23)cc1S(=O)(=O)N1CCCCC1	-4	1	1	49*	1	-3	-35*
CN1C(=O)N(C)C2(c3ccccc3)Nn3c(sc(=Cc4ccccc4)c3=O)=NC12c1ccccc1 (centres undefined)	/	/	/	/	1	/	/
CC(=NNC(=S)N1CCCCC1)c1cccc(C)n1	1	/	/	-40	/	/	-40*
CCC(=O)OC1(C)C(=O)C2=COC(c3ccc(OC)cc3)=CC2=C(Br)C1=O (centres undefined)	4	0	-10	45*	10	33	30
COc1ccc2oc(=O)c(C(C)=NNC(=O)c3ccncc3)cc2c1	/	/	/	/	-12	/	/
CCOC(=O)C1=C(Cc2ccc(Cl)cc2)C(=O)c2ccccc2C1=O	/	-5	-54	60*	-59	9	39
COc1ccc(C=NNC(=O)CNc2n[nH]c(=O)[nH]c2=O)cc1OC	/	/	/	/	3	/	/
CCCC(NC(=O)Cc1c(C)c2cc3c(C)c(C)oc3c(C)c2oc1=O)C(=O)N[C@@H](Cc1ccccc1)C(=O)O (some centres undefined)	-12	-1	-3	52*	-24	3	-19
O=C(CSc1nnc(CCCN2C(=O)c3cccc4cccc(c34)C2=O)n1-c1ccccc1)N1CCCCC1	-5	2	3	37*	-4	0	48
COc1ccc(CN2CCn3nc(C(=O)NC(C)C)cc3C2=O)cc1	7	1	1	-75	6	8	-28
CN(C)c1ccnc(-n2cccc2C=NOCc2ccc(F)cc2Cl)c1C#N	/	/	/	/	2	/	/
CSc1ccc(C=NN2CCN(C)CC2)cc1	/	/	/	/	1	/	/
C#CCOCCOCCOCCNc1nc(N2CCN(C(=O)[C@H](CCCCN)n3cc([C@@H](N)[C@H](C)CC)nn3)CC2)nc(N2CCN(C(=O)[C@H](CCC(=O)O)n3cc([C@@H](N)CCCCN)nn3)CC2)n1	8	/	-6	-2	3	/	/
CCN(CC)CC(=O)n1c2c(c3ccccc31)CCCC2	7	2	1	-7	4	2	/
Cc1cc(Cl)ccc1OCC(=O)NN=Cc1ccncc1	/	/	/	/	3	/	/
SMILES	TDP2 inh	Fh CTSL1 inh	PAD4 FP inh	HKDC1 inhibitor	UCH37 inh	GSTO1 inh	HKDC1 act conf2
O=S(=O)(c1cc(Cl)cc(Cl)c1O)N1CCC2(CC1)OCCO2	12	-2	-4	34	3	4	-12
O=C(NC(=S)NNC(=O)c1cnccn1)c1ccc(F)cc1	2	-1	-1	-48	8	2	-36*
Cc1ccc2c(C)nc(N=C(N)NC(=O)N3c4ccccc4Sc4ccccc43)nc2c1	/	/	/	/	3	/	/
Cc1cc(Oc2ccc(C(C)(C)C)cc2)nc(N2CCOCC2)n1	0	-4	-4	33	3	3	-37*
CC(/C=C/c1ccco1)=NNC(=O)OC(C)(C)C	/	/	/	/	6	/	/
C(=NNc1nc(Nc2ccccc2)nc(N2CCOCC2)n1)c1c[nH]c2ccccc12	/	/	/	/	1	/	/
Cc1ccc(O)c(CNc2cccc3cccnc23)c1	6	-4	-5	15	2	21	/
COc1ccc(N(CC(=O)NN=Cc2ccco2)S(=O)(=O)c2ccccc2)cc1	/	/	/	/	4	/	/
CC(C)(C=O)C1=CC(=O)c2ccccc2C1=O	24	-2	-8	51*	-59	49*	41
Cc1nc(C#N)c(NN=Cc2cccc(Cl)c2)o1	/	/	/	/	4	/	/
Cc1cc(C(=O)COC(=O)c2cc(O)c3ccccc3c2O)c(C)n1CC1CCCO1 (centres undefined)	/	/	/	47*	-34	/	15
COc1ccc(CCNC(=O)CCNC(=O)c2ccc(Cl)cc2)cc1OC	4	-2	-5	-6	0	1	/
O=C(c1cc2cc([N+](=O)[O-])ccc2oc1=O)N1CCOCC1	8	0	-2	-3	7	3	/
COC(=O)CNC(=O)C(NC(=O)OCc1ccccc1)C(C)C (centres undefined)	-3	15	-7	15	1	2	/
O=C(O)c1ccccc1Nc1ccccc1C(=O)O	7	4	-3	-6	6	-1	/
NC(=NCCCCCCN=C(N)/N=C(\N)Nc1ccc(Cl)cc1)/N=C(\N)Nc1ccc(Cl)cc1	-1	-1	-3	53*!	2	1	46
S=C(NCCc1ccc(Cl)cc1)NCc1ccccc1	/	3	-4	-63	4	0	-12
CCN(CC)c1ccc(NC(=O)c2ccccc2Br)cc1S(=O)(=O)Nc1ccccc1OC	-2	-1	-3	-43	8	-10	-28
O=C(Cn1cnc2ccccc21)NN=Cc1cccc([N+](=O)[O-])c1	/	/	/	/	3	/	/
COC1=C(Br)C(=O)c2ncccc2C1=O	94*	/	/	56*	/	/	65
CCCCC[C@H](O)/C=C/[C@@H]1[C@@H](C/C=C\CCCC(=O)OC)[C@@H](O)C[C@H]1O	/	0	0	77*	1	7	61
CC1=NOC(=O)/C1=C\c1ccc(-c2cc(Cl)ccc2Cl)o1	3	3	-2	57*	/	6	10
NS(=O)(=O)c1ccc(N/N=C/c2ccc(O)c(O)c2O)c([N+](=O)[O-])c1	-8	/	/	36*	/	/	-11
O=C1NN(c2ccccc2)C(=O)/C1=C/c1ccc(Sc2ccc(Cl)cc2)o1	2	-1	-4	42*	12	22	10
O=C(N/N=C/C=C/c1ccco1)c1cnccn1	-11	3	2	-2	/	20	/
O=C(O)c1cc(N2N=C(C(F)(F)F)/C(=C/C=C/c3ccco3)C2=O)ccc1Cl	12	/	/	46*	21*	/	57
COc1ccc(OC)c(NC(=O)CSc2ccc(-c3ccco3)nn2)c1	3	1	0	43*	3	8	38
Oc1cc(-c2ccccc2)c2ccccc2c1	5	-8	2	27	-22	0	-6
